Consider 31 compounds from ChEMBL document CHEMBL1125917, “Synthesis of halogen-substituted 1,5-benzothiazepine derivatives and their vasodilating and hypotensive activities” (1991).

Test [1] has as its system Canis familiaris. The test can be described thus: Antihypertensive activity by the increase in the vertebral blood flow in anesthetized dogs expressed as duration of half of the maximum change in blood flow. In kind it is functional, Canis lupus familiaris. In outline: (§1)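 Anesthetized dogs; compounds given intraarterially. Vertebral blood flow recorded, and a dose-response curve built from peak responses. Potency given as ratio to diltiazem, calculated from the dose-response curves. Half duration is the time, in minutes, that blood flow stays at one-half of the maximum change.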

Test [2] is filed under the species Canis familiaris. The test is described as follows: Antihypertensive activity expressed as the ratio of the potency evaluated by increased vertebral blood flow (VBF) to that of diltiazem. It is filed as functional, Canis lupus familiaris. A digest of the protocol:
as §1

The species entered for test [3] is Cavia porcellus. The test is described as follows: Increase in the coronary blood flow (CBF) was determined in isolated guinea pig heart at a dose of 100 ug/heart. It is filed as functional. In outline:
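Hartley guinea pig hearts perfused by the Langendorff method with modified Locke-Ringer solution containing defibrinated rabbit blood, at 40 cm H2O and 29 ± 1 °C. Compounds in saline injected into the aortic cannula at 3, 10, 30 or 100 μg/heart. Coronary flow measured by drop counter; graded by the lowest dose giving an increase of at least 0.5 mL/min.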

Test [4] deals with Rattus norvegicus. The test is described as follows: Change in blood pressure in spontaneously hypertensive rats 1 hr following 30 mg/kg p.o. The following applies: route oral. It is filed as functional. A digest of the protocol:
(§2)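 Male spontaneously hypertensive rats, fasted 20 h. Compounds dissolved in deionized water and given orally (30 mg/kg; some at 100 mg/kg). Blood pressure measured by tail-cuff in conscious animals. Change (mmHg) taken from the predosing value at 1 and 4 h, or 1 and 5 h, after dosing. N = 3-6.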

The subject of test [5] is Rattus norvegicus. The test can be described thus: Hypotensive activity in SHR (spontaneously hypertensive rats) expressed as change in blood pressure(mmHg) after 4 hr dosing at a concentration of 30 mg/kg. It is filed as functional. In outline: as §2

Compound `Cc1ccc(C2Sc3cc(Cl)ccc3N(CCN(C)C)C(=O)C2OC(=O)c2ccc(Cl)cc2[N+](=O)[O-])cc1` (centres undefined) had a Half duration in test [1] of 140 min. The Potency ratio in test [2] turned out to be 0.02.
With `COc1ccc(C2Sc3cc(Cl)ccc3N(CCN(C)C)C(=O)C2OC(=O)c2ccc(C)cc2)cc1` (centres undefined), the Half duration in test [1] stood at 140 min. In addition, the Potency ratio in test [2] was 0.33.
In turn, `Cc1ccc(C2Sc3cc(Cl)ccc3N(CCN(C)C)C(=O)C2O)cc1` (centres undefined) gave a Half duration in test [1] of 31 min. For the same compound, the Potency ratio in test [2] came out at 0.52.
For the compound `CCOC(=O)OC1C(=O)N(CCN(C)C)c2ccc(F)cc2SC1c1ccc(OC)cc1` (centres undefined), in test [1], the Half duration is on record as 33 min. Moreover, the Potency ratio in test [2] is 0.16. Besides, the “Increase in CBF” value in test [3] was more than 0.5 mL/min.
`COc1ccc(C2Sc3cc(F)ccc3N(CCN(C)C)C(=O)C2OC(=O)c2ccc(C)cc2)cc1` (centres undefined) showed a Half duration in test [1] of 62 min. For the same compound, in test [2], the Potency ratio is listed as 0.26.
`C#CCN(C)CCN1C(=O)C(O)C(c2ccc(OC)cc2)Sc2cc(Cl)ccc21` (centres undefined) returned a Half duration in test [1] of 28 min. Further, the Potency ratio in test [2] turned out to be 0.06.
In the case of `COc1ccc(C2Sc3cc(Cl)ccc3N(CCN(C)C)C(=O)C2OC(=O)c2ccc([N+](=O)[O-])cc2)cc1` (centres undefined), the Half duration in test [1] is 75 min. In addition, the Potency ratio in test [2] was found to be 0.05. Also, the “Increase in CBF” value in test [3] was more than 0.5 mL/min.
As for `Cc1ccc(C2Sc3cc(Cl)ccc3N(CCN(C)C)C(=O)C2OC(=O)c2ccc([N+](=O)[O-])cc2)cc1` (centres undefined), the Half duration in test [1] was 84 min. Further, the Potency ratio in test [2] is 0.08.
In the case of `Cc1ccc(C2Sc3cc(Cl)ccc3N(CCN(C)C)C(=O)C2OC(=O)c2ccc([N+](=O)[O-])cc2Cl)cc1` (centres undefined), the Half duration in test [1] is 156 min. In addition, in test [2], the Potency ratio came to 0.05.
On the same counts, the results for `CC(=O)OC1C(=O)N(CCN(C)C)c2ccc(Cl)cc2SC1c1ccc(C)cc1` (centres undefined) are 61 min and 0.37.
Consider `CCN(CC)CCN1C(=O)C(OC(C)=O)C(c2ccc(OC)cc2)Sc2cc(Cl)ccc21` (centres undefined), for which, in test [1], the Half duration is listed as 48 min. The Potency ratio in test [2] amounted to 0.55. Further, the “Increase in CBF” value in test [3] is more than 0.5 mL/min.
In test [1], `COc1ccc(C2Sc3cc(F)ccc3N(CCN(C)C)C(=O)C2O)cc1.Cl` (centres undefined) displayed a Half duration of 40 min. The Potency ratio in test [2] worked out at 0.37. In addition, the “Increase in CBF” value in test [3] is more than 0.5 mL/min.
In turn, `COc1ccc(C2Sc3c(ccc(Cl)c3Cl)N(CCN(C)C)C(=O)C2OC(C)=O)cc1.Cl` (centres undefined) registered a Half duration in test [1] of 156 min. Further, the Potency ratio in test [2] is 0.35. In addition, the “Increase in CBF” value in test [3] was more than 0.5 mL/min.
As to `COc1ccc(C2Sc3cc(Cl)ccc3N(CCN(C)C)C(=O)C2O)cc1.Cl` (centres undefined), the Half duration in test [1] is 39 min. Also, the Potency ratio in test [2] worked out at 0.76. In test [3], the “Increase in CBF” value is more than 0.5 mL/min.
`COc1ccc(C2Sc3cc(Cl)c(Cl)cc3N(CCN(C)C)C(=O)C2O)cc1.Cl` (centres undefined): the Half duration in test [1] stood at 36 min. Also, in test [2], the Potency ratio was 0.29. In test [3], the “Increase in CBF” value was more than 0.5 mL/min.
On the same counts, the results for `COc1ccc(C2Sc3c(F)cccc3N(CCN(C)C)C(=O)C2O)cc1.Cl` (centres undefined) are 33 min, 0.14 and more than 0.5 mL/min.
The compound `CCN(C)CCN1C(=O)C(OC)C(c2ccc(OC)cc2)Sc2cc(Cl)ccc21` (single isomer, unassigned; (+)) came in with a Half duration in test [1] of 41 min. The Potency ratio in test [2] came to 0.5.
Take `CCCC(=O)OC1C(=O)N(CCN(C)C)c2ccc(Cl)cc2SC1c1ccc(OC)cc1` (single isomer, unassigned; (+)): in test [1], the Half duration is recorded as 41 min. Also, in test [2], the Potency ratio is listed as 0.8. In addition, the “Change in blood pressure” value in test [4] is reported as -30 delta mmHg; in test [5] it was -28 delta mmHg.
Turning to `COc1ccc(C2Sc3ccc(Cl)cc3N(CCN(C)C)C(=O)C2O)cc1` (single isomer, unassigned; (+)), the Half duration in test [1] was 24 min. In test [2], the Potency ratio came out at 0.17. Besides, in test [3], the “Increase in CBF” value is less than 0.5 mL/min.
In test [1], `CCN(CC)CCN1C(=O)C(O)C(c2ccc(OC)cc2)Sc2cc(Cl)ccc21` (single isomer, unassigned; (+)) returned a Half duration of 31 min. Moreover, the Potency ratio in test [2] was found to be 0.32. The “Increase in CBF” value in test [3] is more than 0.5 mL/min.
For `CCCCC(=O)OC1C(=O)N(CCN(C)C)c2ccc(Cl)cc2SC1c1ccc(OC)cc1` (single isomer, unassigned; (+)), the Half duration in test [1] was found to be 42 min. The Potency ratio in test [2] was 0.67. The “Change in blood pressure” value in test [4] was -46 delta mmHg; in test [5], -39 delta mmHg.
In test [1], `COc1ccc(C2Sc3cc(Cl)ccc3N(CCN(C)C)C(=O)C2OC(=O)c2ccc([N+](=O)[O-])cc2Cl)cc1` (single isomer, unassigned; (+)) gave a Half duration of 118 min. Also, in test [2], the Potency ratio is 0.08. Also, the “Increase in CBF” value in test [3] is more than 0.5 mL/min.
In test [1], `C=CCN(C)CCN1C(=O)C(O)C(c2ccc(OC)cc2)Sc2cc(Cl)ccc21` (single isomer, unassigned; (+)) showed a Half duration of 34 min. Moreover, in test [2], the Potency ratio was determined as 0.23.
Compound `COc1ccc(C2Sc3ccc(Cl)cc3N(CCN(C)C)C(=O)C2OC(C)=O)cc1.Cl` (single isomer, unassigned; (+)) displayed a Half duration in test [1] of 29 min. In test [2], the Potency ratio was determined as 0.93. Further, the “Increase in CBF” value in test [3] was more than 0.5 mL/min.
With `COc1ccc(C2Sc3cc(Cl)ccc3N(CCN(C)C)C(=O)C2OC(C)=O)cc1.Cl` (single isomer, unassigned; (+)), the Potency ratio in test [2] came to 1.7. The figures for the “Change in blood pressure” value in test [4] (30 mg/kg) and in test [5] (30 mg/kg) were -86 delta mmHg and -68 delta mmHg, respectively.
As to `COc1ccc(C2Sc3c(Cl)cccc3N(CCN(C)C)C(=O)C2OC(C)=O)cc1.Cl` (single isomer, unassigned; (+)), the Half duration in test [1] worked out at 74 min. The Potency ratio in test [2] was 0.83. Moreover, the “Change in blood pressure” value is on record as -73.7 delta mmHg in test [4] and -54.3 delta mmHg in test [5].
`COc1ccc(C2Sc3c(Cl)cccc3N(CCN(C)C)C(=O)C2O)cc1` (single isomer, unassigned; (-)): the Half duration in test [1] is 21 min. In addition, in test [2], the Potency ratio is recorded as 0.02. Besides, the “Increase in CBF” value in test [3] was less than 0.5 mL/min.
The compound `COc1ccc(C2Sc3c(Cl)cccc3N(CCN(C)C)C(=O)C2OC(C)=O)cc1.Cl` (single isomer, unassigned; (-)) registered a Half duration in test [1] of 22 min. Besides, in test [2], the Potency ratio is 0.06. Further, in test [3], the “Increase in CBF” value is less than 0.5 mL/min.
Turning to `CCN(C)CCN1C(=O)C(OC(C)=O)C(c2ccc(OC)cc2)Sc2cc(Cl)ccc21` (stereo in doubt; 2o), in test [1], the Half duration was determined as 60 min. Besides, in test [2], the Potency ratio is 0.74.
On the same counts, the results for `COc1ccc(C2Sc3cc(Cl)ccc3N(CCN(C)C)C(=O)C2OC(C)=O)cc1.Cl` (stereo in doubt; 2w) are 31 min and 0.01.
`COc1ccc(C2Sc3ccc(Cl)cc3N(CCN(C)C)C(=O)C2OC(C)=O)cc1.Cl` (stereo in doubt; (-)-2ll) registered a Half duration in test [1] of 12 min. Moreover, in test [2], the Potency ratio is 0.03. Also, in test [3], the “Increase in CBF” value was less than 0.5 mL/min.
